Assay results as given in ChEMBL document CHEMBL1139365, “Inhibition of MDR1 activity in vitro by a novel class of diltiazem analogues: toward new candidates” (J Med Chem, 2009).

Tests used:
A2780 [1] = test: Antiproliferative activity against human A2780 cells at 6.1 uM after 3 days by MTT assay; assay type: functional; settings: A2780, 72 h
A2780 [2] = test: Antiproliferative activity against human A2780 cells after 3 days by MTT assay; assay type: functional, cell-based; settings: for IC50: Homo sapiens, A2780, 72 h
Outline: (§1)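 Cells plated 6–8 h in 96-well plates. Compound alone, in duplicate at ≥5 concentrations (3-fold serial dilutions, top 100 μM), with final DMSO […] after predilution in FCS. After 3 days, MTT 4 h at 37 °C, formazan dissolved in DMSO, A540. IC50 taken from single dose–response curves; 3–4 experiments. A2780/DX3 kept doxorubicin-free 2–3 days beforehand.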

[3] = Antiproliferative activity against human A2780/DX3 cells after 3 days by MTT assay; assay type: functional, cell-based; settings: for IC50: Homo sapiens, A2780/DX3, 72 h; outline: as §1
A2780 ADR [4] = test: Reversal of P-gp 170-mediated multidrug resistance in human A2780/DX3 cells assessed as reduction in doxorubicin IC50 at IC5 pretreated for 6 hrs before doxorubicin administration measured after 3 days by MTT assay; assay type: cell-based; parameters: scale not given: the % may be the effect or the level left
Outline: (§2)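 A2780/DX3 cells went into medium holding the modulator at its MTT-derived 0% or 5% growth-inhibition concentration. Doxorubicin (30–0.048 μM serial dilutions, modulator kept constant) was added 6 h later. MTT (2 mg/mL) was added after 3 days for 4 h at 37 °C, formazan dissolved in DMSO, A540 read. IC50 came from dose–response curves, repeated 4–6 times. % reduction is versus doxorubicin alone in the same experiment. Kruskal–Wallis/Mann–Whitney tests.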

A2780 ADR [5] = test: Reversal of P-gp 170-mediated multidrug resistance in human A2780/DX3 cells assessed as reduction in doxorubicin IC50 at IC0 pretreated for 6 hrs before doxorubicin administration measured after 3 days by MTT assay; assay type: cell-based; parameters: scale not given: the % may be the effect or the level left; outline: as §2
A2780 ADR [6] = test: Reversal of P-gp 170-mediated multidrug resistance in human A2780/DX3 cells assessed as increase in intracellular doxorubicin accumulation at 5 times IC5 pretreated for 2 hrs before doxorubicin administration measured after 2 hrs by flow cytometry; assay type: cell-based
Outline: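 A2780/DX3 cells (kept in 0.1 μM doxorubicin, drug withdrawn 2–3 days before use) seeded in flasks, grown 24 h to 75–85% confluence. Modulator given at five times the 5%-growth-inhibition concentration for 2 h, then 10 μM doxorubicin for 2 h more. Cells trypsinized, fixed in 3.7% paraformaldehyde/2% sucrose in PBS. Flow cytometry, 488 nm excitation, 575 nm bandpass. Read-out is MFI, with % increase taken from the MFI ratio to doxorubicin alone.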

[7] = Antiproliferative activity against human A2780/DX3 cells at 0.5 uM after 3 days by MTT assay; assay type: functional; settings: A2780/DX3, 72 h
A2780 [8] = test: Antiproliferative activity against human A2780 cells at 2.22 uM after 3 days by MTT assay; assay type: functional; settings: A2780, 72 h
[9] = Antiproliferative activity against human A2780/DX3 cells at 2.40 uM after 3 days by MTT assay; assay type: functional; settings: A2780/DX3, 72 h
A2780 [10] = test: Antiproliferative activity against human A2780 cells at 5.3 uM after 3 days by MTT assay; assay type: functional; settings: A2780, 72 h
[11] = Antiproliferative activity against human A2780/DX3 cells at 1.9 uM after 3 days by MTT assay; assay type: functional; settings: A2780/DX3, 72 h
A2780 [12] = test: Antiproliferative activity against human A2780 cells at 15.4 uM after 3 days by MTT assay; assay type: functional; settings: A2780, 72 h
[13] = Antiproliferative activity against human A2780/DX3 cells at 2.25 uM after 3 days by MTT assay; assay type: functional; settings: A2780/DX3, 72 h
A2780 [14] = test: Antiproliferative activity against human A2780 cells at 3.1 uM after 3 days by MTT assay; assay type: functional; settings: A2780, 72 h
[15] = Antiproliferative activity against human A2780/DX3 cells at 3.7 uM after 3 days by MTT assay; assay type: functional; settings: A2780/DX3, 72 h
A2780 [16] = test: Antiproliferative activity against human A2780 cells at 9.4 uM after 3 days by MTT assay; assay type: functional; settings: A2780, 72 h
[17] = Antiproliferative activity against human A2780/DX3 cells at 4.2 uM after 3 days by MTT assay; assay type: functional; settings: A2780/DX3, 72 h
A2780 [18] = test: Antiproliferative activity against human A2780 cells at 1.97 uM after 3 days by MTT assay; assay type: functional; settings: A2780, 72 h
[19] = Antiproliferative activity against human A2780/DX3 cells at 0.84 uM after 3 days by MTT assay; assay type: functional; settings: A2780/DX3, 72 h
A2780 [20] = test: Antiproliferative activity against human A2780 cells at 12.2 uM after 3 days by MTT assay; assay type: functional; settings: A2780, 72 h
[21] = Antiproliferative activity against human A2780/DX3 cells at 1.0 uM after 3 days by MTT assay; assay type: functional; settings: A2780/DX3, 72 h
A2780 [22] = test: Antiproliferative activity against human A2780 cells at 1.2 uM after 3 days by MTT assay; assay type: functional; settings: A2780, 72 h

| SMILES | IC50 (A2780 [2]) [µM] | IC5 (A2780 [2]) [µM] | IC5 [3] [µM] | IC50 [3] [µM] | Activity (A2780 ADR [4]) [%] | Activity (A2780 ADR [5]) [%] | Activity (A2780 ADR [6]) [%] | other results |
| --- | --- | --- | --- | --- | --- | --- | --- | --- |
| CCCCCCCCCCCCCCCCCCOC1(c2ccc(Cl)cc2)SC=C(C)n2c1noc2=O (stereo unspecified) | > 100 | 4.74 | 6.74 | > 100 | -20 | -24 | < 48 | inhibition at 2.22 µM (A2780 [8]): 0%; inhibition at 2.4 µM [9]: 0% |
| CC1=CSC(O)(c2cccc(C(F)(F)F)c2)c2noc(=O)n21 (stereo unspecified) | 60 | 18.3 | 12.6 | 71 | -4 | -22 | < 48 | inhibition at 5.3 µM (A2780 [10]): 0%; inhibition at 1.9 µM [11]: 0% |
| CC1=CSC(O)(c2cccc([N+](=O)[O-])c2)c2noc(=O)n21 (stereo unspecified) | 159 | 3.95 | 15.9 | 129 | 10 | -21 | < 48 | inhibition at 3.1 µM (A2780 [14]): 0%; inhibition at 3.7 µM [15]: 0% |
| CCCCOC1(c2ccc(Cl)cc2)SC=C(C)n2c1noc2=O (stereo unspecified) | 89 | 19.7 | 2.2 | 49 | -16 | -21 | < 48 | inhibition at 12.2 µM (A2780 [20]): 0%; inhibition at 1 µM [21]: 0% |
| CCCCOC1(c2ccc(Br)cc2)SC=C(C)n2c1noc2=O (stereo unspecified) | 82 | 7.7 | 3.2 | 78 | 3 | 3 | < 48 | inhibition at 1.2 µM (A2780 [22]): 0%; inhibition at 1 µM [21]: 0% |

Continued, in another order:

| IC50 (A2780 [2]) [µM] | SMILES | IC5 (A2780 [2]) [µM] | IC5 [3] [µM] | IC50 [3] [µM] | Activity (A2780 ADR [4]) [%] | Activity (A2780 ADR [5]) [%] | Activity (A2780 ADR [6]) [%] | other results |
| --- | --- | --- | --- | --- | --- | --- | --- | --- |
| > 100 | CC1=CSC(O)(c2ccc(C)cc2)c2noc(=O)n21 (stereo unspecified) | 28.8 | 31.1 | > 100 | -1 | 4 | < 48 | inhibition at 6.1 µM (A2780 [1]): 0%; inhibition at 0.5 µM [7]: 0% |
| > 100 | COc1ccc(C2(O)SC=C(C)n3c2noc3=O)cc1 (stereo unspecified) | 40.1 | 26.7 | > 100 | 12 | 10 | < 48 | inhibition at 15.4 µM (A2780 [12]): 0%; inhibition at 2.25 µM [13]: 0% |
| 148 | COC1(c2ccc(Br)cc2)SC=C(C)n2c1noc2=O (stereo unspecified) | 21.6 | 8.9 | > 100 | -9 | -9 | < 48 | inhibition at 9.4 µM (A2780 [16]): 0%; inhibition at 4.2 µM [17]: 0% |
| > 100 | CC1=CSC(O)(c2cccc(Cl)c2)c2noc(=O)n21 (stereo unspecified) | 24.3 | 3.89 | > 100 | 7 | 7 | < 48 | inhibition at 1.97 µM (A2780 [18]): 0%; inhibition at 0.84 µM [19]: 0% |
